Measurements: publication PMC7178755 (Toxicology and applied pharmacology, 2019)
“And” between values parts separate entries of the source, which are not always exact repeats. Equal values may be shown once.

Legend:
[1] = Plasma toxicokinetics after single intravenous administration in rats; type: in vivo, Harlan Sprague Dawley rats
[2] = Plasma toxicokinetics after single gavage administration in mice; type: in vivo, B6C3F1/N mice; settings: for half-life / AUC(0-inf) / Cmax / Tmax / bioavailability: 34 mg/kg; for bioavailability: AUC/Dose (oral) ÷ AUC/Dose (IV) x 100
[3] = Plasma toxicokinetics after single intravenous administration in mice; type: in vivo, B6C3F1/N mice; settings: for AUC(0-inf) / Cmax / Vd / half-life: B6C3F1/N, mouse, iv, 34 mg/kg; for half-life / Cl1 / Cl2 / K12 / K21 / V1 / V2: free BPAF, 34 mg/kg IV, mean (SE)
[4] = Gavage toxicokinetics, summary statements over rats and mice; type: in vivo; settings: rat, mouse, plasma, po
How it was run: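 Single gavage doses in corn oil were given to male and female rats (9–10 wk; 34, 110, 340 mg/kg) and B6C3F1/N mice (10–11 wk; 34 mg/kg), with a 34 mg/kg IV tail-vein reference. Plasma was sampled from 5 min to 48 h. Free and total (enzyme-deconjugated) test compound was quantitated. F = dose-adjusted oral/IV free AUC0−∞; half-life taken as K10 half-life from compartmental fits.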

[5] = free BPAF; rats; single gavage 20 and 100 mg/kg; ref Li et al. (2013); cited from earlier work
[6] = rat, sex and strain not specified; ref Halocarbon, 2008; cited from earlier work
[7] = female, Hsd:Sprague Dawley SD, rat, iv, 34 mg/kg
[8] = free BPAF, female rats, 34 mg/kg IV, mean (SE)
[9] = free BPAF, male rats, 34 mg/kg IV, mean (SE)
[10] = male, Hsd:Sprague Dawley SD, rat, iv, 34 mg/kg
[11] = female, B6C3F1/N, mouse, plasma, po
[12] = free BPAF, female B6C3F1/N mice, 34 mg/kg gavage
[13] = free BPAF, female mice, 34 mg/kg gavage, plasma, mean (SE)
[14] = free BPAF, male mice, 34 mg/kg gavage, plasma, mean (SE)
[15] = male, B6C3F1/N, mouse, plasma, po

## Oc1ccc(C(c2ccc(O)cc2)(C(F)(F)F)C(F)(F)F)cc1 [BPAF, Bisphenol AF]
[1]; [7]
  Cmax: 71.5 µg/mL
  Vd: 0.697 L/kg
[1]; [8]
  Cl1: 0.751 (0.118) L/h/kg
  K12: 0.0656 (0.0398) 1/h
  K21: 0.141 (0.0339) 1/h
  V1: 0.476 (0.115) L/kg
  V2: 0.222 (0.0922) L/kg
[1]; [9]
  Cl1: 0.753 (0.102) L/h/kg
  Cl2: 0.0225 (0.00797) L/h /kg
  K12: 0.0503 (0.0151) 1/h
  K21: 0.0892 (0.0147) 1/h
  V1: 0.448 (0.0811) L/kg
  V2: 0.253 (0.0785) L/kg
[1]; [10]
  AUC(0-inf): 45200 ng·h/mL
  Cmax: 75.9 µg/mL
  Vd: 0.7 L/kg
[2]; both, B6C3F1/N, mouse, plasma, po, elimination half-life, free BPAF, male and female mice, 34 mg/kg gavage
  half-life: ≤ 4.22 h
[2]; [11]
  AUC(0-inf): 495 ng·h/mL and 1.47 µM·h
  Cmax: 105 ng/mL and 313 nM
  Tmax: 0.342 h
[2]; female, B6C3F1/N, mouse, plasma, po, Alpha Half-life, free BPAF, female mice, 34 mg/kg gavage, mean (SE)
  half-life: 0.209 h
[2]; female, B6C3F1/N, mouse, plasma, po, Beta Half-life, free BPAF, female mice, 34 mg/kg gavage, mean (SE)
  half-life: 9.02 h
[2]; female, B6C3F1/N, mouse, plasma, po, Bioavailability, free BPAF, Female Mice, 34 mg/kg gavage
  bioavailability: 3%
[2]; female, B6C3F1/N, mouse, plasma, po, K10 Half-Life, free BPAF, female mice, 34 mg/kg gavage, mean (SE)
  half-life: 1.33 h
[2]; free BPAF, Female Mice, 34 mg/kg gavage
  bioavailability: 3.13%
[2]; free BPAF, Male Mice, 34 mg/kg gavage
  bioavailability: 5.64%
[2]; [12]
  Dose-normalized AUC0−∞: 14.6 (nmol.h/mL)/(mmol/kg)
  Dose-normalized Cmax: 3.099 (nmol/mL)/(mmol/kg)
[2]; [13]
  Cl1_F: 68.7 (22.5) L/h/kg
  Cl2_F: 313 (17400) L/h /kg
  K12: 2.38 (899) 1/h
  K21: 0.487 (0.497) 1/h
  V1_F: 131 (42200) L/kg
  V2_F: 642 (35300) L/kg
[2]; [14]
  Cl1_F: 80.0 (22.5) L/h/kg
  Cl2_F: 13.2 (226) L/h /kg
  K12: 0.0271 (0.476) 1/h
  K21: 0.369 (5.1) 1/h
  V1_F: 487 (238) L/kg
[2]; [15]
  AUC(0-inf): 425 ng·h/mL
  Cmax: 0.0641 µg/mL
  Tmax: 0.455 h
[2]; male, B6C3F1/N, mouse, plasma, po, Alpha Half-life, free BPAF, male mice, 34 mg/kg gavage, mean (SE)
  half-life: 1.67 h
[2]; male, B6C3F1/N, mouse, plasma, po, Beta Half-life, free BPAF, male mice, 34 mg/kg gavage, mean (SE)
  half-life: 4.73 h
[2]; male, B6C3F1/N, mouse, plasma, po, Bioavailability, free BPAF, Male Mice, 34 mg/kg gavage
  bioavailability: ~6%
[2]; male, B6C3F1/N, mouse, plasma, po, K10 Half-Life, free BPAF, male mice, 34 mg/kg gavage, mean (SE)
  half-life: 4.22 h
[3]; female
  AUC(0-inf): 15800 ng·h/mL
  Cmax: 92.3 µg/mL
  Vd: 1.36 L/kg
[3]; female, Alpha half-life, female mice
  half-life: 0.106 h
[3]; female, Beta half-life, female mice
  half-life: 3.03 h
[3]; female, K10 Half-Life, female mice
  half-life: 0.119 h
[3]; female mice
  Cl1: 2.15 (0.426) L/h/kg
  Cl2: 0.256 (0.108) L/h /kg
  K12: 0.696 (0.190) 1/h
  K21: 0.257 (0.0225) 1/h
  V1: 0.368 (0.129) L/kg
  V2: 0.995 (0.388) L/kg
[3]; male mice
  Cl1: 4.51 (0.547) L/h/kg
  Cl2: 0.860 (0.324) L/h /kg
  K12: 0.189 (0.0802) 1/h
  K21: 0.227 (0.0304) 1/h
  V1: 4.54 (1.06) L/kg
  V2: 3.78 (1.10) L/kg
[3]; male
  AUC(0-inf): 7540 ng·h/mL
  Cmax: 7.49 µg/mL
  Vd: 8.32 L/kg
[3]; male, Alpha half-life, male mice
  half-life: 0.566 h
[3]; male, Beta half-life, male mice
  half-life: 3.76 h
[3]; male, K10 Half-Life, male mice
  half-life: 0.698 h
[4]; Hsd:Sprague Dawley SD (rats), B6C3F1/N (mice)
  half-life: ≤ 4.22 h
[4]; female, Harlan Sprague Dawley (rats) and B6C3F1/N (mice), 34 mg/kg
  half-life: ~9 h
[5]
  Tmax (maximum plasma BPAF concentration observed at): 1 h
[6]
  oral LD50: 3400 mg/kg
